High-throughput results from PubChem BioAssay.
FAS-TE inh = inhibitors of human fatty acid synthase thioesterase domain | P49327 | recombinant FAS-TE, OMFH fluorogenic substrate, fluorescence endpoint | inhibition, % at 15 µM | 0.67% of 360,000 active;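 active = compounds whose normalised, plate-corrected inhibition of enzyme fluorescence in the single-dose primary screen is 50% or more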;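 note: 0% = DMSO with enzyme and 100% = substrate without enzyme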
Arr AP2 block = human beta-arrestin and AP2 interaction inhibition | FITC-arrestin peptide / GST-AP2 beads, flow cytometry; AP2 beta2 appendage carries R879A mutation | inhibition, % at 10 µM | AID 504490 | 0.31% of 340,000 active;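 active = inhibition above a set limit, near 3 SD of compounds lacking own fluorescence, cut at about 54% in these data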;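 note: plate controls were DMSO wells for no effect and 5 µM unlabelled arrestin peptide for full effect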
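test system = AP2 appendage R879A on GSH beads | buffer or medium = PBS plus Tween 20 (0.05%) and BSA (0.1%) | incubation = 12 min plus 1 h, RT | detection = bead flow cytometry, FITC channel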
ADAM10 inh = inhibitors of human ADAM10 | O14672 | recombinant ADAM10, EDANS/DABCYL FRET peptide cleavage, 3 h | inhibition, % at 7 µM | 0.62% of 370,000 active | AID 720582;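 active = inhibition above a per-campaign cutoff equal to the mean of compounds falling between control-based bounds plus 3 SD, cut at about 20% in these data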;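 note: 0% = DMSO wells while the 100% control is not disclosed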
Target sequence (O14672 214-748 limits assumed): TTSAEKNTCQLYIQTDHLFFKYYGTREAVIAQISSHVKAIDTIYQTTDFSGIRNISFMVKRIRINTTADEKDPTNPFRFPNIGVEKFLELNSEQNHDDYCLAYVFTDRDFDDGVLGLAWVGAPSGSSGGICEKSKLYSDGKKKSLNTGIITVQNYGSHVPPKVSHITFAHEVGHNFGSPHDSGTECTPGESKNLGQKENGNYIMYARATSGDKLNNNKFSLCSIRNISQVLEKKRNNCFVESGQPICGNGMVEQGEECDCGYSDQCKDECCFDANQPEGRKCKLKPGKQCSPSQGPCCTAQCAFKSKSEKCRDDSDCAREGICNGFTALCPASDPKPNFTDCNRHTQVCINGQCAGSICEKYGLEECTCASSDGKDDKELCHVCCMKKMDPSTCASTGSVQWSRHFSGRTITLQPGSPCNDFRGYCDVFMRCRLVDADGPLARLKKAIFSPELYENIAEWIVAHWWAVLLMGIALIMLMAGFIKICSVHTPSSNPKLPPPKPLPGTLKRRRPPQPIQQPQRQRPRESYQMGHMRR
CendR NRP1 mod = modulators of CendR peptide binding to human neuropilin-1 | O14786 | FAM-RPARPAR peptide binding to NRP-1, fluorescence polarization | inhibition, % at 25 µM | 0.85% of 360,000 active | AID 602438;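 active = inhibition or corrected inhibition above about 18%, plus a signal ratio from 0.5 to 1.5, limit read from the data, passing the limit was not always enough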
CaV13 FRET inh = Disruptors of the CACNA1D IQ motif to Ca2+-dependent inactivation inhibitor domain association, primary screening, Förster resonance energy transfer in intact living …; HEK cells, CFP/YFP FRET ICDI-IQ, plate reader, 10 min; percent FRET-ratio fall versus neutral wells; inhibition, % at 12.3 µM; 0.098% of 340,000 active;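 active = mean replicate inhibition of at least 30% and at least 1% of replicates passing that level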;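 note: 0% = median of the neutral control wells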
ADAM17 inh = inhibitors of human ADAM17; 0.83% of 370,000 active; AID 720648; recombinant ADAM17, EDANS/DABCYL FRET peptide cleavage; inhibition, % at 6.95 µM;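 active = inhibition above the mean of compounds lying between control limits plus 3 SD, set per campaign, cut at about 8.5% in these data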;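 note: 0% = DMSO-only wells as the low control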
Active calls of the source: *; i = inactive; . = no result shown. Shown are actives, neighbours in structure and some others; about 2.9% of the full set was active somewhere.

SMILES | FAS-TE inh | Arr AP2 block | ADAM10 inh | CendR NRP1 mod | CaV13 FRET inh | ADAM17 inh
COc1ccc(N2CCN(CCCNC(=O)COc3ccc(F)cc3)CC2)cc1 | . | . | -4 | . | . | -3
S=c1[nH]nc(COc2ccccc2)n1/N=C/C=C/c1ccccc1 | -3 | -18 | -1 | 0 | -3 | 3
CN(C)S(=O)(=O)c1cccc(C(=O)N2CCN(Cc3ccccc3)CC2)c1 | -4 | 14 | -2 | 18 | -3 | -2
COC(=O)C[C@H]1c2cc(F)ccc2S(=O)(=O)N1C(C)C | -6 | -1 | -3 | 26* | -6 | -2
CCC(C(=O)OCC(=O)Nc1cccc(C(C)=O)c1)c1ccccc1 (stereo not given) | 6 | 16 | -6 | 2 | -15 | -4
Cc1ccccc1Oc1ccc2c(c1)[C@@H]1C[C@H](N(C)C(=O)Nc3cc(Cl)cc(Cl)c3)[C@H]([C@H](C)O)C(=O)N1CC2 | 38 | 29 | 0 | 35* | -6 | -1
O=C1c2ccccc2C(c2nnnn2-c2ccc3c(c2)OCCO3)N1CCCN1CCOCC1 (stereo not given) | -4 | . | -11 | -9 | -7 | -6
Cc1cc(C)c(C#N)c(SCS(=O)Cc2ccccc2)n1 (stereo not given) | 19 | -2 | 6 | -4 | -5 | 1
CC(C)(C)c1ccc(Oc2cccc(C3CC(=O)C(C4NCCc5ccccc54)C(=O)C3n3cncn3)c2)cc1 (stereo not given) | 3 | 8 | 6 | -10 | . | 0
COc1cccc(C(NC(C)=O)c2ccc3cccnc3c2O)c1 (stereo not given) | 0 | 16 | 8 | -11 | -4 | 0
Cc1ccc(S(=O)(=O)c2cc3c(=O)n4cccc(C)c4nc3n(C3CCCCC3)c2=N)cc1 | 7 | 15 | . | -21 | . | .
CCN1C(=O)C(=Cc2cccc(OC)c2Oc2ccc([N+](=O)[O-])cc2[N+](=O)[O-])SC1=S | 24 | -3 | 3 | 25* | -4 | 1
Cc1ccc(CN2CCCCC(NC(=O)c3cccc([N+](=O)[O-])c3)C2=O)cc1 (stereo not given) | . | . | -2 | . | . | -2
NN=C1C(=O)c2cccc3cccc1c23 | 0 | 7 | -10 | 17 | -9 | -4
CCCCNC(=O)C1=C(N)C(C(=O)Nc2ccc(C)c(S(=O)(=O)N3CCCCC3)c2)SC1=Nc1ccc(C)cc1C (stereo not given) | 10 | 3 | 40* | -5 | -5 | 16*
Cc1ccc(C(=O)NNC(=O)C2CCN(Cc3ccccc3)CC2)cc1 | -3 | 23 | -5 | 6 | . | -6
O=C(COC(=O)Cc1cccs1)NCc1ccc(F)cc1 | -6 | -6 | 2 | 25* | -3 | 0
CCN(CC)CCn1c(NCc2cccc(OC)c2OC)nc2ccccc21 | -3 | -3 | -9 | 21* | . | -4
O=c1c2ccccc2nc2n1C(CSc1ccc(F)cc1)CS2 (stereo not given) | -7 | 14 | -7 | 29* | 0 | -3
COc1ccc(CCn2c(C)cc3c(c2=O)C(c2ccncc2)C(C#N)=C(N)O3)cc1OC (stereo not given) | -8 | -6 | -19 | 19* | -6 | -6
O=C(NCc1cccs1)c1ccc2nc([C@@H]3O[C@H](CO)[C@H](O)[C@H](O)[C@H]3O)[nH]c2c1 | -7 | . | 0 | -4 | -6 | -3
O=C(Oc1ccc(Br)cc1C(=S)N1CCCCC1)c1cc([N+](=O)[O-])cc([N+](=O)[O-])c1 | 53* | -7 | . | 9 | . | .
CCOC(=O)c1[nH]c2c(c1C)C(=O)CC(c1ccc(F)cc1)C2 (stereo not given) | -3 | -7 | -4 | 6 | -5 | 0
CC1=C(C(=O)N2CCCCCC2)CC(CC(=O)NCCc2ccccn2)C(=O)N1Cc1ccc(F)cc1 (stereo not given) | -1 | . | -8 | 4 | -12 | -5
NC(=O)C1CCCN(C(=O)c2ccc3nc(Cc4cccc(Cl)c4)oc3c2)C1 (stereo not given) | -6 | -17 | 1 | 27* | -5 | -3
SMILES | FAS-TE inh | Arr AP2 block | ADAM10 inh | CendR NRP1 mod | CaV13 FRET inh | ADAM17 inh
CCOC(=O)[C@]12CCCCC/C=C\1N(CCc1ccc(Cl)cc1)C(=O)[C@H]2CC(=O)NCc1ccc(OC)c(OC)c1 | . | . | 10 | . | . | 4
O=C(c1ccccc1)N1N=C(c2cccs2)CC1c1ccccc1O (stereo not given) | 13 | 10 | 12 | 2 | -5 | 4
O=C(COc1ccc2ccccc2c1)N/N=C/c1ccccn1 | 0 | 7 | -3 | 37* | -6 | -2
CCOC(=O)c1c(CN2CCN(C)CC2)oc2ccc(O)cc12 | -6 | 17 | -5 | -10 | -3 | -3
CCCN(CC1CC1)C(=O)COC(=O)c1ccc(CNS(=O)(=O)c2ccc(F)c(Cl)c2)cc1 | 21 | . | -8 | 6 | -5 | -3
C=CCN1C(=O)[C@@H](CC(=O)N2CCCCC2)[C@]2(C(=O)OC)CCCCC=C12 | . | . | -4 | . | . | 2
CNC(=O)c1[nH]cnc1C(=O)N[C@@H](Cc1ccccc1)C(=O)OCc1ccccc1 | 2 | 20 | 10 | -2 | -6 | 1
COc1ccc([C@H]2[C@H]3C=CC[C@@H](C)[C@@H]3C(=O)N2Cc2ccccc2)cc1Cl | 15 | 2 | 9 | 28* | -6 | 3
Cc1ccccc1CS(=O)(=O)Cc1ccc(C(=O)Nc2cccc(C)c2C)o1 | . | . | 10 | . | . | -1
COc1ccc(C(CNc2ccc(S(=O)(=O)N3CCCC3)cc2[N+](=O)[O-])N2CCCC2)cc1 (stereo not given) | 27 | 3 | 6 | 26* | -15 | 3
CCCCCC(=O)N1C[C@H](O)[C@@H](n2cc(-c3ccc(F)cc3)nn2)C[C@@H]1c1ccc(Cl)cc1 | 16 | . | 6 | -2 | -3 | 2
COC(=O)CCCCC1SCC2NC(=O)NC21O (stereo not given) | -7 | -8 | -13 | 27* | -7 | -2
COc1cc2c(c(OC)c1OC)C(=O)CO2 | -5 | -1 | 1 | 18* | -6 | 0
CCCNC(=O)[C@H]1N2C(=O)c3c(ccc(OC)c3OC)C2SC1(C)C (stereo not given in full) | 0 | 11 | -7 | 28* | -5 | -5
Cc1c(C(=O)N2CCOCC2)c(S(=O)(=O)Nc2cccc(C#N)c2)c(C)n1C | -5 | 1 | -1 | 22* | -7 | 5
O=C(NCc1ccccc1)c1ccc(N2CCC3(CC2)CC(c2ccc(Cl)cc2)=NO3)c([N+](=O)[O-])c1 | 35 | -8 | 14 | 31* | -9 | 5
CCOC(=O)N1CCN(C(=O)CNC(=O)c2ccc(Br)cc2)CC1 | -10 | -3 | 4 | 27* | -6 | -1
CC(O)[C@H]1CC[C@H]2[C@@H]3CC[C@H]4C[C@@H](O)CC[C@]4(C)[C@H]3C(=O)C[C@]12C (stereo not given in full) | -15 | -10 | 3 | 26* | -11 | 0
COC(=O)c1c(-c2ccc(OC)cc2)c2c(c3c4cc(OC)ccc4n(C(=O)c4ccccc4)c13)C(=O)N(C)C2 | . | . | -21 | . | -12 | -1
CC1=C(C(=O)OCc2ccccc2)N2C(=O)[C@@H](NC(=O)COc3ccccc3)[C@H]2SC1 | 13 | -4 | -2 | -10 | -16 | -1
COc1ccc(NC(=O)C2=CC(c3ccco3)=NS(=O)(=O)N2C)cc1 | 1 | 15 | 0 | -12 | -5 | 1
